Laboratory results published in ChEMBL document CHEMBL1123801, “Synthesis and antifungal activity of new 1-vinylimidazoles” (1987).
≈ marks a conversion by molar mass, not a printed value.

How the values were obtained:
Type in all cases: functional
Candida albicans = test: Minimum inhibitory concentration (MIC) against Candida albicans
Method in brief: (§1)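 Broth microdilution in Sabouraud's glucose broth. Final inocula 1×10^5 cells/mL for the yeast (C. albicans) and 1×10^5 conidia/mL for the mold (A. fumigatus) and the dermatophyte (T. asteroides). MIC read as the fungistatic end point. Lowest value of duplicated experiments.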

Trichophyton benhamiae = test: Minimum inhibitory concentration against Trichophyton asteroides; method in brief: as §1
Aspergillus fumigatus = test: Minimum inhibitory concentration (MIC) against Aspergillus fumigatus; method in brief: as §1

MIC (Candida albicans)	MIC (Trichophyton benhamiae)	MIC (Aspergillus fumigatus)	Compound
> 100 µg/mL	6.2 µg/mL (≈ 16.3 µM)	> 100 µg/mL	C=C(c1cc(Cl)cc(Cl)c1OCc1ccc(Cl)cc1)n1ccnc1
50 µg/mL (≈ 157 µM)	0.1 µg/mL (≈ 0.314 µM)	0.8 µg/mL (≈ 2.51 µM)	CC(C)=C(c1ccccc1OCCc1ccccc1)n1ccnc1
3.1 µg/mL (≈ 9.15 µM)	0.1 µg/mL (≈ 0.295 µM)	1.6 µg/mL (≈ 4.72 µM)	C/C=C(\c1ccccc1OC(C)c1cccc(Cl)c1)n1ccnc1 (centres undefined)
> 100 µg/mL	> 100 µg/mL	> 100 µg/mL	C=C(c1ccc(Cl)cc1OCc1ccc(Cl)cc1)n1ccnc1
> 100 µg/mL	1.6 µg/mL (≈ 7.99 µM)	12.5 µg/mL (≈ 62.4 µM)	C=C(c1ccccc1OC)n1ccnc1
25 µg/mL (≈ 71.2 µM)	0.1 µg/mL (≈ 0.285 µM)	6.2 µg/mL (≈ 17.7 µM)	C=C(c1cc(Cl)ccc1OCc1ccsc1Cl)n1ccnc1
> 100 µg/mL	0.1 µg/mL (≈ 0.295 µM)	12.5 µg/mL (≈ 36.9 µM)	C=C(c1cc(Cl)ccc1OC(CC)c1ccccc1)n1ccnc1 (centres undefined)
25 µg/mL (≈ 67.8 µM)	0.1 µg/mL (≈ 0.271 µM)	6.2 µg/mL (≈ 16.8 µM)	C=C(c1cc(Cl)ccc1OCc1ccc(C(=O)OC)cc1)n1ccnc1
12.5 µg/mL (≈ 39 µM)	0.4 µg/mL (≈ 1.25 µM)	12.5 µg/mL (≈ 39 µM)	C=C(c1ccccc1OC(C)c1ccc(OC)cc1)n1ccnc1 (centres undefined)
25 µg/mL (≈ 77 µM)	0.8 µg/mL (≈ 2.46 µM)	1.6 µg/mL (≈ 4.93 µM)	C=C(c1cc(Cl)ccc1OCc1ccc(C)cc1)n1ccnc1
3.1 µg/mL (≈ 10.7 µM)	0.1 µg/mL (≈ 0.344 µM)	3.1 µg/mL (≈ 10.7 µM)	C=C(c1ccccc1OCc1ccc(C)cc1)n1ccnc1
> 100 µg/mL	3.1 µg/mL (≈ 8.98 µM)	> 100 µg/mL	C=C(c1cc(Cl)cc(Cl)c1OCc1ccccc1)n1ccnc1
25 µg/mL (≈ 70.8 µM)	1.6 µg/mL (≈ 4.53 µM)	12.5 µg/mL (≈ 35.4 µM)	CC(C)=C(c1cc(Cl)ccc1OCc1ccc(C)cc1)n1ccnc1
6.2 µg/mL (≈ 19.1 µM)	0.4 µg/mL (≈ 1.23 µM)	12.5 µg/mL (≈ 38.5 µM)	C=C(c1ccccc1OC(C)c1cccc(Cl)c1)n1ccnc1 (centres undefined)
> 100 µg/mL	12.5 µg/mL (≈ 32.9 µM)	> 100 µg/mL	C=C(c1c(Cl)ccc(Cl)c1OCc1ccc(Cl)cc1)n1ccnc1
25 µg/mL (≈ 77 µM)	0.1 µg/mL (≈ 0.308 µM)	6.3 µg/mL (≈ 19.4 µM)	C=C(c1cc(Cl)ccc1OC(C)c1ccccc1)n1ccnc1 (centres undefined)
25 µg/mL (≈ 67.4 µM)	0.1 µg/mL (≈ 0.27 µM)	3.1 µg/mL (≈ 8.36 µM)	C=C(c1ccccc1OCCCSc1ccc(Cl)cc1)n1ccnc1
> 100 µg/mL	25 µg/mL (≈ 107 µM)	100 µg/mL (≈ 426 µM)	C=C(c1ccc(Cl)cc1OC)n1ccnc1
12.5 µg/mL (≈ 30.7 µM)	0.2 µg/mL (≈ 0.491 µM)	0.8 µg/mL (≈ 1.96 µM)	CCC=C(c1cc(Cl)ccc1OCc1ccc(Cl)cc1Cl)n1ccnc1
50 µg/mL (≈ 145 µM)	0.1 µg/mL (≈ 0.29 µM)	1.6 µg/mL (≈ 4.63 µM)	C=C(c1ccccc1OCc1ccc(Cl)cc1Cl)n1ccnc1

MIC (Candida albicans)	MIC (Trichophyton benhamiae)	MIC (Aspergillus fumigatus)	Compound
25 µg/mL (≈ 78.5 µM)	3.1 µg/mL (≈ 9.74 µM)	6.2 µg/mL (≈ 19.5 µM)	CC(C)=C(c1ccccc1OCc1ccc(C)cc1)n1ccnc1
6.2 µg/mL (≈ 19.9 µM)	0.1 µg/mL (≈ 0.322 µM)	0.8 µg/mL (≈ 2.57 µM)	C=C(c1ccccc1OCc1ccccc1Cl)n1ccnc1
25 µg/mL (≈ 75.2 µM)	0.2 µg/mL (≈ 0.602 µM)	1.6 µg/mL (≈ 4.81 µM)	CC(C)=C(c1ccccc1OCCCc1ccccc1)n1ccnc1
> 100 µg/mL	> 100 µg/mL	> 100 µg/mL	C=C(c1ccccc1NCc1ccc(Cl)cc1)n1ccnc1
> 100 µg/mL	3.1 µg/mL (≈ 7.43 µM)	> 100 µg/mL	CC(C)=C(c1cc(Cl)ccc1OCCCOc1ccc(Cl)cc1)n1ccnc1
6.2 µg/mL (≈ 16.6 µM)	0.4 µg/mL (≈ 1.07 µM)	0.8 µg/mL (≈ 2.14 µM)	CCC=C(c1cc(Cl)ccc1OCc1ccc(Cl)cc1)n1ccnc1
3.1 µg/mL (≈ 9.54 µM)	0.1 µg/mL (≈ 0.308 µM)	6.2 µg/mL (≈ 19.1 µM)	C=C(c1ccccc1OC(C)c1ccc(Cl)cc1)n1ccnc1 (centres undefined)
25 µg/mL (≈ 81.6 µM)	0.1 µg/mL (≈ 0.326 µM)	6.2 µg/mL (≈ 20.2 µM)	C=C(c1ccccc1OCc1ccc(OC)cc1)n1ccnc1
25 µg/mL (≈ 90.3 µM)	0.2 µg/mL (≈ 0.723 µM)	0.4 µg/mL (≈ 1.45 µM)	C=C(c1cc(Cl)ccc1OCCCC)n1ccnc1
6.2 µg/mL (≈ 19.1 µM)	3.1 µg/mL (≈ 9.54 µM)	1.6 µg/mL (≈ 4.93 µM)	CC=C(c1ccccc1OCc1cccc(Cl)c1)n1ccnc1
6.2 µg/mL (≈ 18.3 µM)	1.6 µg/mL (≈ 4.72 µM)	1.6 µg/mL (≈ 4.72 µM)	CCC=C(c1cc(Cl)ccc1OCc1ccccc1)n1ccnc1
6.2 µg/mL (≈ 16.6 µM)	0.2 µg/mL (≈ 0.536 µM)	6.2 µg/mL (≈ 16.6 µM)	CC(C)=C(c1cc(Cl)ccc1OCc1ccc(Cl)cc1)n1ccnc1
12.5 µg/mL (≈ 37.8 µM)	0.1 µg/mL (≈ 0.302 µM)	3.1 µg/mL (≈ 9.37 µM)	C=C(c1cc(Cl)ccc1OC(C)c1ccsc1)n1ccnc1 (centres undefined)
> 100 µg/mL	0.4 µg/mL (≈ 1.7 µM)	3.1 µg/mL (≈ 13.2 µM)	C=C(c1cc(Cl)ccc1OC)n1ccnc1
25 µg/mL (≈ 72.4 µM)	0.1 µg/mL (≈ 0.29 µM)	3.1 µg/mL (≈ 8.98 µM)	C=C(c1ccccc1OCc1ccc(Cl)c(Cl)c1)n1ccnc1
12.5 µg/mL (≈ 30.7 µM)	3.1 µg/mL (≈ 7.6 µM)	6.2 µg/mL (≈ 15.2 µM)	CC(C)=C(c1cc(Cl)ccc1OCc1ccc(Cl)c(Cl)c1)n1ccnc1
12.5 µg/mL (≈ 41.1 µM)	0.1 µg/mL (≈ 0.329 µM)	3.1 µg/mL (≈ 10.2 µM)	C=C(c1ccccc1OCCCc1ccccc1)n1ccnc1
> 100 µg/mL	3.1 µg/mL (≈ 8.04 µM)	50 µg/mL (≈ 130 µM)	C=C(c1cc(Cl)cc(Cl)c1OCc1ccsc1Cl)n1ccnc1
12.5 µg/mL (≈ 45.2 µM)	0.2 µg/mL (≈ 0.724 µM)	3.1 µg/mL (≈ 11.2 µM)	C=C(c1ccccc1OCc1ccccc1)n1ccnc1
6.2 µg/mL (≈ 20.4 µM)	0.1 µg/mL (≈ 0.329 µM)	3.1 µg/mL (≈ 10.2 µM)	C=C(c1ccccc1OC(CC)c1ccccc1)n1ccnc1 (centres undefined)

MIC (Candida albicans)	MIC (Trichophyton benhamiae)	MIC (Aspergillus fumigatus)	Compound
50 µg/mL (≈ 147 µM)	0.1 µg/mL (≈ 0.293 µM)	1.6 µg/mL (≈ 4.69 µM)	C=C(c1ccccc1OCCOc1ccc(Cl)cc1)n1ccnc1
12.5 µg/mL (≈ 39.3 µM)	0.4 µg/mL (≈ 1.26 µM)	12.5 µg/mL (≈ 39.3 µM)	C=C(c1ccccc1OC(CCC)c1ccccc1)n1ccnc1 (centres undefined)
12.5 µg/mL (≈ 34.8 µM)	0.1 µg/mL (≈ 0.278 µM)	12.5 µg/mL (≈ 34.8 µM)	C=C(c1cc(Cl)ccc1OC(C)c1ccc(Cl)cc1)n1ccnc1 (centres undefined)
12.5 µg/mL (≈ 41.1 µM)	0.1 µg/mL (≈ 0.329 µM)	25 µg/mL (≈ 82.1 µM)	C=C(c1ccccc1OCc1ccc(CC)cc1)n1ccnc1
> 100 µg/mL	0.4 µg/mL (≈ 1.87 µM)	3.1 µg/mL (≈ 14.5 µM)	C=C(c1ccccc1OCC)n1ccnc1
12.5 µg/mL (≈ 31.7 µM)	1.6 µg/mL (≈ 4.06 µM)	0.4 µg/mL (≈ 1.02 µM)	CC=C(c1cc(Cl)ccc1OCc1ccc(Cl)cc1Cl)n1ccnc1
25 µg/mL (≈ 78.5 µM)	3.1 µg/mL (≈ 9.74 µM)	3.1 µg/mL (≈ 9.74 µM)	C=C(c1ccccc1OCc1ccc(C(C)C)cc1)n1ccnc1
12.5 µg/mL (≈ 36.9 µM)	0.2 µg/mL (≈ 0.59 µM)	0.8 µg/mL (≈ 2.36 µM)	C=C(c1ccccc1OCCCc1ccc(Cl)cc1)n1ccnc1
50 µg/mL (≈ 148 µM)	0.2 µg/mL (≈ 0.59 µM)	1.6 µg/mL (≈ 4.72 µM)	C=C(c1cc(Cl)ccc1OCCCc1ccccc1)n1ccnc1
12.5 µg/mL (≈ 35.2 µM)	0.1 µg/mL (≈ 0.282 µM)	12.5 µg/mL (≈ 35.2 µM)	C=C(c1ccccc1OCCCOc1ccc(Cl)cc1)n1ccnc1
6.2 µg/mL (≈ 17.3 µM)	0.1 µg/mL (≈ 0.278 µM)	12.5 µg/mL (≈ 34.8 µM)	C=C(c1cc(Cl)ccc1OC(C)c1cccc(Cl)c1)n1ccnc1 (centres undefined)
50 µg/mL (≈ 163 µM)	0.1 µg/mL (≈ 0.326 µM)	12.5 µg/mL (≈ 40.8 µM)	C=C(c1ccccc1OCCOc1ccccc1)n1ccnc1
> 100 µg/mL	0.8 µg/mL (≈ 2.27 µM)	> 100 µg/mL	C=C(c1cc(Cl)ccc1OC(CCC)c1ccccc1)n1ccnc1 (centres undefined)
25 µg/mL (≈ 69.6 µM)	0.1 µg/mL (≈ 0.278 µM)	0.4 µg/mL (≈ 1.11 µM)	C=C(c1ccccc1OCCc1ccc(Cl)cc1Cl)n1ccnc1
12.5 µg/mL (≈ 38.9 µM)	0.1 µg/mL (≈ 0.311 µM)	6.2 µg/mL (≈ 19.3 µM)	C=C(c1ccccc1OCc1ccc([N+](=O)[O-])cc1)n1ccnc1
12.5 µg/mL (≈ 32.6 µM)	1.6 µg/mL (≈ 4.18 µM)	6.2 µg/mL (≈ 16.2 µM)	CC(C)=C(c1ccccc1OCCCOc1ccc(Cl)cc1)n1ccnc1
50 µg/mL (≈ 177 µM)	0.1 µg/mL (≈ 0.354 µM)	3.1 µg/mL (≈ 11 µM)	C=C(c1ccccc1OCc1ccsc1)n1ccnc1
3.1 µg/mL (≈ 8.63 µM)	0.8 µg/mL (≈ 2.23 µM)	0.8 µg/mL (≈ 2.23 µM)	CC=C(c1cc(Cl)ccc1OCc1ccc(Cl)cc1)n1ccnc1
